# According to ChEMBL document CHEMBL1671655, “Anidulafungin is fungicidal and exerts a variety of postantifungal effects against Candida albicans, C. glabrata, C. parapsilosis, and C. krusei isolates” (2009):
# Calls of active or inactive are those of the source. The rule behind the calls is not given here. Starred links: 1 amine or outer side, 2 acyl side, 3 side chain; linkers in the order of their positions; H or OH if unused. Positions of bridges follow the written chain, without caps; N, C: chain ends. Non-standard residues stand in square brackets, D forms with d. Residues, ends and D or L forms follow the SMILES beside them. *: point of attachment. pTerphenylCO(4''-OnC5H11) = CCCCCOc1ccc(-c2ccc(-c3ccc(C(=O)*)cc3)cc2)cc1; Orn(4R-OH,5R-OH) = O=C([C@H](C[C@@H](O)[C@@H](O)N[*:3])N[*:1])[*:2]; hTyr(3S-OH,4S-OH) = N[C@H](C(=O)O)[C@H](O)[C@@H](O)c1ccc(O)cc1; Pro(3S-OH,4S-Me) = C[C@H]1CN[C@H](C(=O)O)[C@H]1O; Hyp = O=C(O)[C@@H]1C[C@@H](O)CN1
# Legend:
# Candida parapsilosis [1] = test: Inhibition of Candida parapsilosis isolate A adherence to human buccal epithelial cells at 4 times MIC after 1 hr by adherence assay relative to control; type: functional, Epithelial cell
# In short: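 Candida collected 8 h after a 1-h 4x MIC pulse and washout were grown on SDA for 24 h at 35°C. Buccal epithelial cells were pooled from three donors and washed in PBS. Cells (1 x 10^5/ml) were mixed 1:1 by volume with Candida (1 x 10^6/ml) and shaken 1 h at 37°C. Mixtures were filtered, washed, and Gram-stained, and Candida were counted per 100 epithelial cells. Run in duplicate on ≥2 occasions; Student's t test against unexposed controls.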
# Candida albicans [2] = test: Fungicidal activity against Candida albicans isolate 2 assessed as log reduction in bacterial count at 16 times MIC after drug exposure for 1 hr followed by washout measured after 48 hrs in the absence of drug by PAFE study; type: functional
# In short: (§1)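 Starting inoculum ~1 x 10^5 to 5 x 10^5 CFU/ml in MOPS-buffered RPMI 1640 (pH 7.0) with drug at multiples of the CLSI M27-A3 MIC. After 1 h at 35°C, cells washed and centrifuged three times at 1,400 x g for 10 min, then resuspended in warm drug-free RPMI. Shaken at 35°C and plated on SDA at 0–48 h; CFU counted after 48 h. Run twice per isolate; means.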
# Candida albicans [3] = test: Fungicidal activity against Candida albicans isolate S assessed as log reduction in bacterial count at MIC after drug exposure for 1 hr followed by washout measured after 48 hrs in the absence of drug by PAFE study; type: functional; in short: as §1
# Candida parapsilosis [4] = test: Fungicidal activity against Candida parapsilosis isolate S assessed as log reduction in bacterial count at MIC after 48 hrs by time-kill analysis; type: functional; settings: Lodderomyces parapsilosis
# In short: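 Isolates subcultured twice on SDA, then suspended to 0.5 McFarland and diluted into RPMI 1640 (MOPS, pH 7.0) with or without anidulafungin, giving about 1 x 10^5 to 5 x 10^5 CFU/ml. Tubes were shaken at 35°C. Samples were taken at 0, 2, 4, 8, 12, 24 and 48 h, serially diluted 10-fold, plated on SDA, and CFU counted after 48 h at 35°C. Each isolate was run twice; mean values.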
# Pichia kudriavzevii [5] = test: Fungicidal activity against Candida krusei isolate 1 assessed as log reduction in bacterial count at 16 times MIC after 48 hrs by time-kill analysis; type: functional; settings: isolate 1, 48 h
# In short: (§2)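 Isolates subcultured twice on SDA, suspended to 0.5 McFarland, giving ~1 x 10^5 to 5 x 10^5 CFU/ml in MOPS-buffered RPMI 1640 (pH 7.0) with or without drug at multiples of MIC (MIC by CLSI M27-A3). Tubes shaken at 35°C with continuous drug. Sampled at 0–48 h, diluted 10-fold and plated on SDA; CFU counted after 48 h at 35°C. Run twice per isolate; means.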
# Nakaseomyces glabratus [6] = test: Fungicidal activity against Candida glabrata isolate 1 assessed as log reduction in bacterial count at 4 times MIC after 48 hrs by time-kill analysis; type: functional; settings: isolate 1, 48 h; in short: as §2
# Nakaseomyces glabratus [7] = test: Increase in susceptibility to calcofluor white in Candida glabrata isolate 1 assessed as cell wall damage at 4 times MIC after 1 hr relative to control; type: functional, organism-based
# In short: (§3)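 Cells recovered 8 h after a 1-h drug exposure were grown to exponential phase in YPD with 1% glucose and adjusted to OD599 0.1. Undiluted and 10-fold serially diluted cultures were spotted onto YPD plates containing calcofluor white, then incubated at 30°C for 72 h. Growth compared with no-drug control cells; triplicate.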
# Pichia kudriavzevii [8] = test: Antifungal activity against Candida krusei isolate ATCC 6258 assessed as time period for bacterial growth inhibition at 4 times MIC after 1 hr drug exposure; type: functional
# In short: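 Inoculum of about 1 x 10^5 to 5 x 10^5 CFU/ml in MOPS-buffered RPMI (pH 7.0), shaken at 35°C and exposed to drug for 1 h. Cells then washed and centrifuged three times and resuspended in drug-free warm RPMI. Samples plated on SDA at 0, 2, 4, 8, 12, 24 and 48 h, with CFU counted after 48 h at 35°C. Run twice per isolate; values are means.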
# Nakaseomyces glabratus [9] = test: Increase in susceptibility to calcofluor white in Candida glabrata isolate 1 assessed as cell wall damage at MIC after 1 hr relative to control; type: functional, organism-based; in short: as §3
# Candida albicans [10] = test: Increase in susceptibility to calcofluor white in Candida albicans isolate 1 assessed as cell wall damage at 16 times MIC after 1 hr relative to control; type: functional, organism-based; in short: as §3
# Candida albicans [11] = test: Increase in susceptibility to SDS in Candida albicans ATCC 90028 assessed as cell wall damage at 4 times MIC after 1 hr relative to control; type: functional, organism-based
# In short: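 Cells recovered 8 h after a 1-h drug exposure were grown in YPD with 1% glucose to exponential phase and adjusted to OD599 0.1. Undiluted culture and 10-fold serial dilutions were spotted onto YPD plates containing SDS (0.01 to 0.04%), then incubated 72 h at 30°C. Growth compared with unexposed control cells; triplicate.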
smiles,measurement,setting,value
"CCCCCOc1ccc(-c2ccc(-c3ccc(C(=O)N[C@H]4C[C@@H](O)[C@@H](O)NC(=O)[C@@H]5[C@@H](O)[C@@H](C)CN5C(=O)[C@H]([C@@H](C)O)NC(=O)[C@H]([C@H](O)[C@@H](O)c5ccc(O)cc5)NC(=O)[C@@H]5C[C@@H](O)CN5C(=O)[C@H]([C@@H](C)O)NC4=O)cc3)cc2)cc1 [ANIDULAFUNGIN] ({pTerphenylCO(4''-OnC5H11)}-[Orn(4R-OH,5R-OH)]T[Hyp][hTyr(3S-OH,4S-OH)]T[Pro(3S-OH,4S-Me)]; lactam 1-C)",inhibition (INH),Candida parapsilosis [1],69%
same,log reduction,Candida albicans [2],1.55
same,log reduction,Candida albicans [3],1.59 log CFU/ml
same,log reduction,Candida parapsilosis [4],1.32 log CFU/ml
same,log reduction,Pichia kudriavzevii [5],3 log CFU/ml
same,log reduction,Nakaseomyces glabratus [6],2.77 log CFU/ml
same,Activity,Nakaseomyces glabratus [7],Active
same,Time,Pichia kudriavzevii [8],8 h
same,Activity,Nakaseomyces glabratus [9],Active
same,Activity,Candida albicans [10],Active
same,Activity,Candida albicans [11],Active
